Reference: publication PMC12222516 (Scientific Reports, 2025)

Experiments:
MTT cytotoxicity assay = format: cell-based, human; settings: human, normal human dermal fibroblast (HDF) cells
Summary of the method: (§1)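 Human dermal fibroblasts grown in DMEM with 10% FBS, penicillin 100 units/mL, streptomycin 100 µg/mL and amphotericin B 0.25 µg/mL. Seeded at 2 × 10³ cells/well and left to adhere overnight at 37 °C, 5% CO2. Exposed to varying doses for 24 h, with 0.5% DMSO as untreated control. MTT at 1 mg/mL for 4 h at 37 °C. Formazan dissolved in DMSO and read at 570 nm. Viability expressed as % of control.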

[1] = tested on: normal human dermal fibroblast (HDF) cells; assay: MTT cytotoxicity assay; format: cell-based; settings: HDF cells, MTT
Summary of the method: as §1

[2] = target: α-glucosidase from Saccharomyces cerevisiae (Saccharomyces cerevisiae, UniProt P53341); assay: Enzyme kinetic study; format: biochemical
Summary of the method: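 Yeast (S. cerevisiae) α-glucosidase, EC 3.2.1.20, kept at 0.02 U/mL. Run with and without test compound at several concentrations, across a range of p-NPG substrate concentrations. Inhibition type assigned from the Lineweaver–Burk plot. Ki taken from a secondary plot of slope against inhibitor concentration.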

Chain of α-glucosidase from Saccharomyces cerevisiae (P53341 whole entry): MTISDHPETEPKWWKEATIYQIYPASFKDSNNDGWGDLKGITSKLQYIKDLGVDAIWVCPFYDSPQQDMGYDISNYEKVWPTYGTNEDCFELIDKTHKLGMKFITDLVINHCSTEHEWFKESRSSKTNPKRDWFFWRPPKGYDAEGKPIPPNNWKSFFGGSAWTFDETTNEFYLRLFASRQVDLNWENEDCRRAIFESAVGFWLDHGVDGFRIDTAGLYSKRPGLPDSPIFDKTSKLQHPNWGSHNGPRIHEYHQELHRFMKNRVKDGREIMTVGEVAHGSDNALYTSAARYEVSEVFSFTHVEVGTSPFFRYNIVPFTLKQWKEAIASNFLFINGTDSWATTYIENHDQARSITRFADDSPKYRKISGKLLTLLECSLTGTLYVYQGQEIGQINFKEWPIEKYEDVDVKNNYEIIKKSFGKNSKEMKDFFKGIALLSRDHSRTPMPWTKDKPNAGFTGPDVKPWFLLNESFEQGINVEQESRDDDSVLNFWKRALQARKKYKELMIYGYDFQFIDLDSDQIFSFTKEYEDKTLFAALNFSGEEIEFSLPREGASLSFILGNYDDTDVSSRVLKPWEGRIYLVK

C[C@H]1CN(C(=O)Nc2ccc(C(F)(F)F)cc2)CCN1c1ccnc(Nc2cccc([N+](=O)[O-])c2)n1 [Compound 17c, (S)-3-methyl-4-(2-((3-nitrophenyl)amino)pyrimidin-4-yl)-N-(4-(trifluoromethyl)phenyl)piperazine-1-carboxamide]
CC50 at 24 h (MTT cytotoxicity assay): 15.2 µM

C[C@H]1CN(C(=O)Nc2ccc(C(F)(F)F)cc2)CCN1c1ccnc(Nc2ccc(Cl)cc2)n1 [Compound 7c, (S)-4-(2-((4-chlorophenyl)amino)pyrimidin-4-yl)-3-methyl-N-(4-(trifluoromethyl)phenyl)piperazine-1-carboxamide]
CC50 at 24 h (MTT cytotoxicity assay): 42.3 µM

C[C@H]1CN(C(=O)Nc2ccc(C(F)(F)F)cc2)CCN1c1ccnc(Nc2ccc(Cl)c(O)c2)n1 [Compound 21c, (S)-4-(2-((4-chloro-3-hydroxyphenyl)amino)pyrimidin-4-yl)-3-methyl-N-(4-(trifluoromethyl)phenyl)piperazine-1-carboxamide]
CC50 at 24 h (MTT cytotoxicity assay): 23.1 µM
cytotoxic effect on normal cells at given IC50 value [1]: no cytotoxic effect
Ki [2]: 0.74 µM
mode of inhibition ([2]; Lineweaver–Burk plots): competitive inhibitor

C[C@H]1CN(C(=O)Nc2ccc(C(F)(F)F)cc2)CCN1c1ccnc(Nc2ccc(Cl)c(OCc3ccccc3)c2)n1 [Compound 22c, (S)-4-(2-((3-(benzyloxy)-4-chlorophenyl)amino)pyrimidin-4-yl)-3-methyl-N-(4-(trifluoromethyl)phenyl)piperazine-1-carboxamide]
CC50 at 24 h (MTT cytotoxicity assay): > 200 µM
